From ChEMBL document CHEMBL1125057, “Synthesis and antihypertensive activity of 4-(substituted-carbonylamino)-2H-1-benzopyrans” (1990)

Tests used:
Assay type in all cases: functional
Rattus norvegicus [1] = assay: Systolic blood pressure was measured at intervals from 1 to 6 hr in groups of six rats after oral administration of a dose of 10 mg/kg
In short: (§1)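 Conscious spontaneously hypertensive rats of Okamoto origin, 14-24 weeks old, with systolic pressure >180 mmHg, were used in groups of six. Dosing was oral by esophageal needle as a solution or suspension in 1% w/v methylcellulose. Systolic pressure was taken by tail-cuff before dosing and at intervals up to 6 h postdose. Each determination was the mean of at least six recordings.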

Rattus norvegicus [2] = assay: Systolic blood pressure at intervals from 1 to 6 hr in groups of six rats after 0.3 mg/kg p.o. administration.; conditions: route oral; in short: as §1
Rattus norvegicus [3] = assay: Systolic blood pressure was measured at intervals from 1 to 6 hr in groups of six rats after oral administration of a dose of 0.1 mg/kg; in short: as §1
Oryctolagus cuniculus = species on record: Oryctolagus cuniculus; assay: Increase in rubidium-86 efflux in rabbit isolated mesenteric artery over basal rate
In short: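 Segments (10-20 mg wet weight) of New Zealand White rabbit mesenteric artery were held 30 min in aerated (19:1 O2-CO2) HEPES buffer, pH 7.4, at 37 °C. They were loaded with 100-200 µCi rubidium-86 over 90 min, then moved every 3 min through label-free buffer. Compound at 1 × 10^-5 M was present over min 30-48. Efflux was counted by liquid scintillation. Value is the maximum rate coefficient over min 30-45 as a percentage of basal (mean over min 21-30), ± standard error.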

Rattus norvegicus [4] = assay: Systolic blood pressure was measured at intervals from 1 to 6 hr in groups of six rats after oral administration of a dose of 1.0 mg/kg; in short: as §1
Rattus norvegicus [5] = assay: Systolic blood pressure was measured at intervals from 1 to 6 hr in groups of six rats after oral administration of a dose of 3 mg/kg; in short: as §1
Rattus norvegicus [6] = assay: Systolic blood pressure was measured at intervals from 1 to 6 hr in groups of six rats after oral administration of a dose of 10.0 mg/kg; in short: as §1
Rattus norvegicus [7] = assay: Systolic blood pressure was measured at intervals from 1 to 6 hr in groups of six rats after oral administration of a dose of 1 mg/kg; in short: as §1
Rattus norvegicus [8] = assay: Systolic blood pressure was measured at intervals from 1 to 6 h in groups of six rats after oral administration of a dose of 1 mg/kg; in short: as §1

| Structure (SMILES) | Decrease in blood pressure (Rattus norvegicus [1]) | Decrease in blood pressure (Rattus norvegicus [2]) | Decrease in blood pressure (Rattus norvegicus [4]) | other results |
| --- | --- | --- | --- | --- |
| CC1(C)Oc2ccc(C#N)cc2C(NC(=O)Nc2ccccc2)[C@@H]1O (some centres not stated) | 13% | – | – | – |
| CNC(=O)NC1c2cc(C#N)ccc2OC(C)(C)[C@H]1O (some centres not stated) | – | 31% | 61% | Decrease in blood pressure (Rattus norvegicus [3]): 14%; Increase (Oryctolagus cuniculus): 63% |
| CC(=O)NC1c2cc(C#N)c([N+](=O)[O-])cc2OC(C)(C)[C@H]1O (some centres not stated) | – | 46% | – | Decrease in blood pressure (Rattus norvegicus [3]): 26% |
| CC(C)(C)NC(=O)NC1c2cc(C#N)ccc2OC(C)(C)[C@H]1O (some centres not stated) | 8% | – | – | – |
| CC1(C)Oc2ccc(C#N)cc2C(NC(=O)c2ccc[nH]2)[C@@H]1O (some centres not stated) | – | 12% | 50% | – |
| CC1(C)Oc2ccc(C#N)cc2C(NC(=O)c2c[nH]c3ccccc23)[C@@H]1O (some centres not stated) | 13% | – | – | – |
| CC1(C)Oc2ccc(C#N)cc2C(N2CCCC2=O)C1O (configuration not stated) [CROMAKALIM] | – | 39% | 47% | Decrease in blood pressure (Rattus norvegicus [3]): 13%; Increase (Oryctolagus cuniculus): 110% |
| CC1(C)Oc2ccc(C#N)cc2C(NC(=O)c2ccco2)[C@@H]1O (some centres not stated) | – | 11% | 54% | – |
| CC(=O)NC1c2cc(Br)c([N+](=O)[O-])cc2OC(C)(C)[C@H]1O (some centres not stated) | – | 25% | 51% | – |
| CNCC(=O)NC1c2cc(C#N)ccc2OC(C)(C)[C@H]1O (some centres not stated) | 15% | – | – | – |
| CC(=O)NC1c2ccccc2OC(C)(C)[C@H]1O (some centres not stated) | 13% | – | – | – |
| CC(=O)NC1c2cc(C#N)ccc2OC(C)(C)[C@H]1O (some centres not stated) | – | 47% | 67% | Decrease in blood pressure (Rattus norvegicus [3]): 18%; Increase (Oryctolagus cuniculus): 59% |
| CC(=O)NC1c2cc(C(C)=O)ccc2OC(C)(C)[C@H]1O (some centres not stated) | – | 23% | 61% | Decrease in blood pressure (Rattus norvegicus [3]): 20%; Increase (Oryctolagus cuniculus): 38% |
| C/N=C(/S)NC1c2cc(C#N)ccc2OC(C)(C)[C@H]1O (some centres not stated) | – | – | – | Decrease in blood pressure (Rattus norvegicus [5]): 33%; Decrease in blood pressure (Rattus norvegicus [6]): 50%; Decrease in blood pressure (Rattus norvegicus [7]): 16% |
| CC1(C)Oc2ccc(C#N)cc2C(NC(=O)c2ccccn2)[C@@H]1O (some centres not stated) | – | 36% | – | Decrease in blood pressure (Rattus norvegicus [3]): 22%; Increase (Oryctolagus cuniculus): 53% |
| CCOC(=O)NC1c2cc(C#N)ccc2OC(C)(C)[C@H]1O (some centres not stated) | – | – | – | Decrease in blood pressure (Rattus norvegicus [5]): 22%; Decrease in blood pressure (Rattus norvegicus [6]): 54%; Decrease in blood pressure (Rattus norvegicus [7]): 13% |
| CCOC(=O)C(=O)NC1c2cc(C#N)ccc2OC(C)(C)[C@H]1O (some centres not stated) | 12% | – | – | – |
| CC1(C)Oc2ccc(C#N)cc2C(NC=O)[C@@H]1O (some centres not stated) | 26% | – | – | Decrease in blood pressure (Rattus norvegicus [7]): 10% |
| CC1(C)Oc2ccc(C#N)cc2C(NC(=O)c2ccoc2)[C@@H]1O (some centres not stated) | – | 19% | 35% | – |
| CC(=O)NC1CC(C)(C)Oc2ccc(C#N)cc21 (configuration not stated) | – | 18% | 44% | – |

| Structure (SMILES) | Decrease in blood pressure (Rattus norvegicus [1]) | Decrease in blood pressure (Rattus norvegicus [2]) | Decrease in blood pressure (Rattus norvegicus [4]) | other results |
| --- | --- | --- | --- | --- |
| COCC(=O)NC1c2cc(C#N)ccc2OC(C)(C)[C@H]1O (some centres not stated) | – | 16% | 32% | – |
| CC(=O)Nc1cc2c(cc1[N+](=O)[O-])OC(C)(C)[C@@H](O)C2NC(C)=O (some centres not stated) | – | – | – | Decrease in blood pressure (Rattus norvegicus [5]): 16% |
| CC(N/C(=N\C#N)Nc1ccncc1)C(C)(C)C (configuration not stated) [PINACIDIL ANHYDROUS] | – | – | – | Decrease in blood pressure (Rattus norvegicus [5]): 39%; Increase (Oryctolagus cuniculus): 72%; Decrease in blood pressure (Rattus norvegicus [7]): 11% |
| CC(=S)NC1c2cc(C#N)ccc2OC(C)(C)[C@H]1O (some centres not stated) | – | 26% | 53% | – |
| CC(=O)NC1c2cc(Cl)ccc2OC(C)(C)[C@H]1O (some centres not stated) | 34% | – | – | Decrease in blood pressure (Rattus norvegicus [7]): 8% |
| CC1(C)Oc2ccc(C#N)cc2C(NC(=O)c2cccnc2)[C@@H]1O (some centres not stated) | – | 27% | 43% | – |
| CC(=O)NC1c2cc(C#N)ccc2OC(C)(C)[C@H]1OC(C)=O (some centres not stated) | – | 34% | – | Decrease in blood pressure (Rattus norvegicus [8]): 61%; Decrease in blood pressure (Rattus norvegicus [3]): 9% |
| CC1(C)Oc2ccc(C#N)cc2C(NC(=O)CCl)[C@@H]1O (some centres not stated) | 28% | – | – | – |
| CC1(C)Oc2ccc(C#N)cc2C(NC(=O)c2ccccc2)[C@@H]1O (some centres not stated) | – | 16% | 41% | – |
| CCN(C(C)=O)C1c2cc(C#N)ccc2OC(C)(C)[C@H]1O (some centres not stated) | – | 14% | 22% | – |
| CC1(C)Oc2ccc(C#N)cc2C(NC(N)=O)[C@@H]1O (some centres not stated) | – | – | – | Decrease in blood pressure (Rattus norvegicus [5]): 46%; Decrease in blood pressure (Rattus norvegicus [6]): 56%; Decrease in blood pressure (Rattus norvegicus [7]): 18% |
| CC(=O)N(C)C1c2cc(C#N)ccc2OC(C)(C)[C@H]1O (some centres not stated) | – | 11% | 31% | – |
| CC(=O)Nc1cc2c(cc1[N+](=O)[O-])C(NC(C)=O)[C@H](O)C(C)(C)O2 (some centres not stated) | – | 38% | – | Decrease in blood pressure (Rattus norvegicus [3]): 9% |
| CC1(C)Oc2ccc(C#N)cc2C(NC(=O)c2ccc3ccccc3c2)[C@@H]1O (some centres not stated) | 35% | – | – | Increase (Oryctolagus cuniculus): 17%; Decrease in blood pressure (Rattus norvegicus [7]): 6% |
| CCCCNC(=O)NC1c2cc(C#N)ccc2OC(C)(C)[C@H]1O (some centres not stated) | 29% | – | – | Decrease in blood pressure (Rattus norvegicus [7]): 11% |
| CC1(C)Oc2ccc(C#N)cc2C(NC(=O)NC(=O)C(Cl)(Cl)Cl)[C@@H]1O (some centres not stated) | 28% | – | – | Decrease in blood pressure (Rattus norvegicus [7]): 13% |
| CCCCC(=O)NC1c2cc(C#N)ccc2OC(C)(C)[C@H]1O (some centres not stated) | 64% | – | – | Decrease in blood pressure (Rattus norvegicus [5]): 18% |
| CC(=O)NC1=CC(C)(C)Oc2ccc(C#N)cc21 | – | – | – | Decrease in blood pressure (Rattus norvegicus [5]): 52%; Decrease in blood pressure (Rattus norvegicus [7]): 20% |
| CCC(=O)NC1c2cc(C#N)ccc2OC(C)(C)[C@H]1O (some centres not stated) | – | 10% | 29% | – |
| CCCN(C(C)=O)C1c2cc(C#N)ccc2OC(C)(C)[C@H]1O (some centres not stated) | – | – | – | Decrease in blood pressure (Rattus norvegicus [5]): 58%; Decrease in blood pressure (Rattus norvegicus [7]): 24% |
